Measurements: ChEMBL document CHEMBL4257448, “Deciphering the origins of molecular toxicity of combretastatin A4 and its glycoconjugates: interactions with major drug transporters and their safety profiles in vitro and in vivo” (Medchemcomm, 2017)
The source made the active and inactive calls. The rule behind the calls is not given here.

What was measured:
HEK293 = experiment: Cytotoxicity against HEK293 cells assessed as reduction in cell viability up to 200 uM after 10 mins by MTT assay; format: cell-based; conditions: human, hek293, 10 min
Method in brief: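 HEK293-mock cells were exposed to 100 or 200 μM for 10 min. MTT was added at 0.83 mg mL−1 final and incubated overnight. Cells were lysed in 15% SDS/0.015 M HCl and absorbance was read at 570 nm. Viability is given as % of drug-free controls.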

[1] = molecular target: T1, Solute carrier organic anion transporter family member 2B1 (Homo sapiens, UniProt O94956); experiment: Inhibition of human OATP2B1 expressed in HEK293 cells assessed as DBF uptake after 5 mins by fluorescence assay; format: cell-based; conditions: for inhibition (INH): human, hek293, 5 min
T1 sequence (O94956 whole entry): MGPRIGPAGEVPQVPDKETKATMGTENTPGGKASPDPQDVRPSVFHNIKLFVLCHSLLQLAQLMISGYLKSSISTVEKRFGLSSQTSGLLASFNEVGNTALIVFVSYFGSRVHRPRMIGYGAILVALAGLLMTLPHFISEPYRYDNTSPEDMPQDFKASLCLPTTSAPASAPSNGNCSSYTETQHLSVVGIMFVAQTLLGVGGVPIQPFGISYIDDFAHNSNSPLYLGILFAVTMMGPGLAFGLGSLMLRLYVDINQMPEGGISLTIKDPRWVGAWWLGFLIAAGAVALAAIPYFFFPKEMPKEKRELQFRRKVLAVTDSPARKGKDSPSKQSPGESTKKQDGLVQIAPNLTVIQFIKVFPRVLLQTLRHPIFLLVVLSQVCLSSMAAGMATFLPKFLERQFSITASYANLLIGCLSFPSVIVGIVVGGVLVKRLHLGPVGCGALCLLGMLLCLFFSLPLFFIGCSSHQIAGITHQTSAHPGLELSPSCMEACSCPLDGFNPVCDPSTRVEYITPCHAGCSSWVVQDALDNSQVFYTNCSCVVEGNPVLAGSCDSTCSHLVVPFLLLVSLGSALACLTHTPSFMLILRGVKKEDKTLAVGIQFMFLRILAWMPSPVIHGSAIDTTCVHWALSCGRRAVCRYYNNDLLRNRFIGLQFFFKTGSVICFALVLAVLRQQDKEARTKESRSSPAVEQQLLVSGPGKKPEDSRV
Method in brief: (§1)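 Stably transfected HEK293 cells (human OAT1, OAT3, OCT1, OCT2, OATP1B3, OATP2B1) and mock cells were assayed 16 h after seeding in HEPES uptake buffer, pH 7.2, with fluorescent probe ± compound. Incubation was 5 min for OAT1/3 and OATPs, and 10 min for OCT1/2. Reference inhibitors were probenecid (OATs), quinine (OCTs) and rifampicin (OATPs). Uptake was stopped with ice-cold PBS and cells were lysed in Tris/Triton. Fluorescence was normalised to BCA protein; triplicates, repeated 2–3 times.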

HT-29 = experiment: Cytotoxicity against human HT-29 cells assessed as reduction in cell viability after 72 hrs by MTT assay; format: functional, cell-based; conditions: HT-29, 72 h
Method in brief: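 HT29 cells were cultured in RPMI-1640 with glutamine and 10% FBS, seeded at 2000–7500 cells/well, and exposed for 72 h to drug in DMSO (final DMSO <0.1%). MTT was added at 0.83 mg mL−1 final and incubated overnight, then cells were lysed in SDS/HCl and read at 570 nm. Survival was expressed as percent of drug-free control; five replicate wells.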

[2] = Cytotoxicity against HEK293FT cells expressing GLUT1 assessed as reduction in cell viability up to 20 uM; format: cell-based; conditions: human
[3] = molecular target: T2, Organic anion transporter 3 (Homo sapiens, UniProt Q8TCC7); experiment: Inhibition of human OAT3 expressed in HEK293 cells assessed as 6-CF uptake after 5 mins by fluorescence assay; format: cell-based; conditions: for inhibition (INH): human, hek293, 5 min; method in brief: as §1
T2 sequence (Q8TCC7 whole entry): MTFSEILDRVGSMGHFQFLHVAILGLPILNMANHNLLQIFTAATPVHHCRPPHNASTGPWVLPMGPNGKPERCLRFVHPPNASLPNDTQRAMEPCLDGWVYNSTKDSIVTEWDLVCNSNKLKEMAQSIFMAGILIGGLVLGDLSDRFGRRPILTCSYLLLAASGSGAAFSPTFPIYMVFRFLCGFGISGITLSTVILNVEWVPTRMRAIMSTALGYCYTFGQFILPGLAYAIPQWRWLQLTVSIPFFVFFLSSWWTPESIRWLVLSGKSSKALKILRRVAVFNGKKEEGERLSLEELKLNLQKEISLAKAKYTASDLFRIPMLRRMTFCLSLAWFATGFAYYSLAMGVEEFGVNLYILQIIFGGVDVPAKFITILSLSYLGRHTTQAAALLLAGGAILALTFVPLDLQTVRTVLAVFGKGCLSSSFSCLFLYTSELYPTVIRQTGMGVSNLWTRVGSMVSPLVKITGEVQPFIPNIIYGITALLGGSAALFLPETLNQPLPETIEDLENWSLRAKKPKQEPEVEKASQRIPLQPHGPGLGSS

[4] = molecular target: T3, Solute carrier family 22 member 2 (Homo sapiens, UniProt O15244); experiment: Inhibition of human OCT2 expressed in HEK293 cells assessed as Asp+ uptake after 10 mins by fluorescence assay; format: cell-based; conditions: for inhibition (INH): human, hek293, 10 min; method in brief: as §1
T3 sequence (O15244 whole entry): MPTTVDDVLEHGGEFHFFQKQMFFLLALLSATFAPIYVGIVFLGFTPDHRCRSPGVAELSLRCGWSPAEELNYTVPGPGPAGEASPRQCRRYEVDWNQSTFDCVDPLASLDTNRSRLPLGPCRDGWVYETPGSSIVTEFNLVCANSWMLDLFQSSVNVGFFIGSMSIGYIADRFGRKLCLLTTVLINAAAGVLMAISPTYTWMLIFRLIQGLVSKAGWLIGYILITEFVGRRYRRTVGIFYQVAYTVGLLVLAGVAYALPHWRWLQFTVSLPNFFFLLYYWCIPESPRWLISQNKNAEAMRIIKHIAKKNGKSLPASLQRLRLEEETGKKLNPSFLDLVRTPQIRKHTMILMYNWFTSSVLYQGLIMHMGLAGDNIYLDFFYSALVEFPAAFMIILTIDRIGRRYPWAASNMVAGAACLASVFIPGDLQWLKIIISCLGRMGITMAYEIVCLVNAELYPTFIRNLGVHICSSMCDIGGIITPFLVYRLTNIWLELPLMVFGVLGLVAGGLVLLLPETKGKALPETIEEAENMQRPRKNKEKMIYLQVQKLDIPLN

SK-OV-3 = experiment: Cytotoxicity against human SKOV3 cells assessed as reduction in cell viability up to 20 uM after 24 hrs by MTT assay; format: functional, cell-based
Method in brief: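 Cells were grown as adherent monolayers at 37 °C in 5% CO2: SKOV3 in advanced DMEM, DU145 and MB231 in RPMI-1640 with glutamine and 10% FBS. They were seeded at 2000–7500 cells/well, treated on day 1 for 24 h with drug in DMSO (final DMSO <0.1%), then given MTT at 0.83 mg mL−1 final overnight. After SDS/HCl lysis, A570 was read as percent of drug-free control; five replicate wells.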

Structure (SMILES) | Activity (HEK293) | IC50 [1] | inhibition (INH) [1] | IC50 (HT-29) | Activity [2] | IC50 [3] | inhibition (INH) [3] | IC50 [4] | inhibition (INH) [4] | Activity (SK-OV-3)
COc1ccc(/C=C\c2cc(OC)c(OC)c(OC)c2)cc1O [COMBRETASTATIN A4] | Non-Toxic | 12.3 µM | Dose-dependent effect | 0.72 µM | Toxic | 16.4 µM | Dose-dependent effect | 61.9 µM | Dose-dependent effect | Active
COc1ccc(/C=C\c2cc(OC)c(OC)c(OC)c2)cc1O[C@@H]1O[C@H](CO)[C@@H](O)[C@H](O)[C@H]1O | Non-Toxic | > 200 µM | Dose-dependent effect | 6.91 µM | Toxic | > 200 µM | Dose-dependent effect | > 200 µM | Dose-dependent effect | Active
